Cneo AK release = causes C. neoformans cell lysis | adenylate kinase release luminescence, 4 h; normalised: neutral wells 0, clomiphene wells 100 | lysis activity, % at 15 µM | 360,000 compounds, 0.2% hits | AID 651654;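 active means mean lysis activity across replicates of at least 80%, whatever share of replicates individually reach that level; inactive means mean lysis activity below 80%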
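Assay system: log-phase C. neoformans yeast / Quantity: yeast cell density of 5 × 10^6 cells/mL / Medium: fresh YPD growth medium / Compound: single dose / Timing: static 4 h at 37 °C with compound, 1 h detection / Measured by: adenylate kinase release luminescence / Read-out: lysis from increased AK signal / Benchmarks: Clomiphene as positive lysis control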
FN deposition inh = fibronectin deposition inhibition; AH1F fibroblasts, Alexa488-fibronectin deposition fluorescence, overnight; inhibition, % at 12.6 µM; 350,000 compounds, 0.086% hits;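 active means mean inhibition across replicates of 30% or more, regardless of how many single replicates reach that level; inconclusive means mean under 30% yet at least half of replicates reach 30%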;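 further: positive control wells lacked labelled fibronectin entirely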
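Measured by – fluorescence 485/525 nm · System – AH1F fibroblast monolayer, labelled fibronectin deposition · Amount – 10000 cells per well · Buffer or medium – serum-reduced DMEM (2% serum) · Doses – single dose, pinned · Also added – fluorescent fibronectin at 24 nM final · Schedule – 1 h cell attachment, overnight exposure to compound and label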
Xi reactivation = reactivates the inactive X chromosome in mouse fibroblasts; XiGFP mouse fibroblasts, % GFP-positive cells imaging, 3 d; cells co-treated with 5-aza-dC sensitizer; scaled so ellipticine positive control = 100%; activation, % at 7.58 µM; 360,000 compounds, 0.055% hits; AID 743238;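 active means mean normalized replicate activation at least 10% and every replicate at or above 10%; inconclusive means only one of the two criteria met; inactive means mean below 10% and not all replicates reach 10%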;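 further: 0% = median of on-plate neutral control wells and 100% = ellipticine 6 µM median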
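Assay system: SV40-immortalized XiGFP fibroblast cells, line 68-5-11; buffer or medium: DMEM plus 5-aza-dC sensitizer; compound: one concentration, pinned; timing: compounds 3 days, fix/stain 15 min at room temperature; benchmarks: positive control ellipticine, 6 µM final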
CFTR F508del cor = CFTR F508del correction in bronchial cells; CFBE cells, YFP halide quenching; stimulated with forskolin plus potentiator P3; % fluorescence drop versus neutral controls; activity (quench increase), % at 7.58 µM; 350,000 compounds, 0.36% hits; AID 720511;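 active means mean added fluorescence quench of at least 8% versus neutral control, with both replicates also reaching 8%; inconclusive means only one of the mean or replicate conditions met; inactive means mean below 8% and not both replicates reaching 8%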;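 further: cells transiently co-express mutant CFTR-F508del with the halide-sensitive YFP; corrector assay measuring rescue of mutant channel to the surface after 24 h compound exposure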
DENV2 CPE rescue = DENV2-induced cell death inhibition; DENV2-infected cells, cytopathic effect rescue, plate reader; CPE inhibition, % at 9.99 µM; 350,000 compounds, 1.7% hits; in the data active means CPE inhibition above about 20%, passing the limit was not always enough; inconclusive means no clear call, values can overlap the other calls; tested in BHK-21 cells;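 further: 0% = median of neutral control wells and 100% = median of positive control wells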
PGC1a acetyl inh = modulators of PGC1a acetylation; U2OS PGC1a acetylation, AlphaScreen anti-acetyl-lysine; with virally co-expressed GCN5 acetyltransferase; inhibition, % at 15.6 µM; 350,000 compounds, 0.17% hits;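 active means every replicate shows inhibition of at least 40%; inconclusive means mean inhibition at least 40% but some replicate below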;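 further: 0% = neutral control wells and 100% = positive control wells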
The depositor's hits bear a star; ! = not active in a repeat. Rows were chosen to be rich in hits. Some 1.9% of all compounds tested hit in one or more screens of this group.

`C=CCC(NC(=O)c1ccc(C#N)cc1)C(=O)NCCC` (stereo not drawn) gave Cneo AK release -9, FN deposition inh 6, Xi reactivation 0, CFTR F508del cor -1 and DENV2 CPE rescue 49*.
For Cc1ccccc1S(=O)(=O)N[C@@H]1CC[C@H](CCNS(=O)(=O)c2cccc(F)c2)O[C@H]1CO the results were Cneo AK release 90*, FN deposition inh -3, Xi reactivation 0, CFTR F508del cor 2, DENV2 CPE rescue -4 and PGC1a acetyl inh 3.
Screening CO[C@H]1CN(C)C(=O)c2cc(NC(C)=O)ccc2OC[C@@H](C)N(C(=O)CN(C)C)C[C@H]1C returned Cneo AK release 4, FN deposition inh -7, Xi reactivation 0 and DENV2 CPE rescue 3.
For CC(C)c1cn(CC[C@H]2CC[C@@H](NS(=O)(=O)c3ccccc3)[C@H](CO)O2)nn1 the results were Cneo AK release -1, Xi reactivation 4, CFTR F508del cor 1, DENV2 CPE rescue 2 and PGC1a acetyl inh -1.
CO[C@H]1CN(C)C(=O)c2ccc(NC(=O)NC(C)C)cc2OC[C@H](C)N(Cc2ccc(-c3ccccn3)cc2)C[C@@H]1C was read as FN deposition inh -9, Xi reactivation 0, CFTR F508del cor 3, DENV2 CPE rescue -2 and PGC1a acetyl inh -1.
COc1ccc(CN(C)C[C@@H]2OCCCC[C@H](C)Oc3ccc(NC(=O)c4ccccc4)cc3C(=O)N([C@H](C)CO)C[C@@H]2C)cc1 was read as Cneo AK release -8, Xi reactivation 0, CFTR F508del cor 4, DENV2 CPE rescue -10 and PGC1a acetyl inh 2.
S=C(NCCCc1ccccc1)Nc1ccccc1 was read as Cneo AK release 104*, FN deposition inh -1, Xi reactivation 0, CFTR F508del cor 0, DENV2 CPE rescue 16 and PGC1a acetyl inh 5.
Screening C[C@H](CO)N1C[C@H](C)[C@@H](CN(C)Cc2ccc(Oc3ccccc3)cc2)Oc2ccc(NC(=O)Cn3cnnn3)cc2CC1=O returned Cneo AK release -4, FN deposition inh 4, Xi reactivation -1, CFTR F508del cor 2, DENV2 CPE rescue 105* and PGC1a acetyl inh -3.
COCCCN(Cc1ccco1)C(=O)Cn1ncc2c([nH]c3ccccc32)c1=O was read as Cneo AK release 7, FN deposition inh -1, Xi reactivation 0, CFTR F508del cor 4, DENV2 CPE rescue 25* and PGC1a acetyl inh -11.
`COc1ccc(CN(C)C[C@H]2Oc3ccc(NS(=O)(=O)c4c(C)noc4C)cc3C(=O)N([C@@H](C)CO)C[C@@H]2C)cc1` gave Cneo AK release -1, Xi reactivation 0, CFTR F508del cor -3, DENV2 CPE rescue 25* and PGC1a acetyl inh 1.
COc1ccc2c3c(n(C)c2c1)[C@@H](CO)N(C(=O)c1ccc(F)cc1)CC31CCN(C(=O)c2ccc(F)cc2)CC1 was read as Xi reactivation 0, CFTR F508del cor 0 and DENV2 CPE rescue 3.
For CN(CC(=O)Nc1ccccc1Br)c1ncnc2sccc12 the results were Cneo AK release -1, FN deposition inh 0, Xi reactivation 0, CFTR F508del cor -3, DENV2 CPE rescue 1 and PGC1a acetyl inh 6.
Screening C#CCC(NC(=O)c1ccc(C#N)cc1)C(=O)NCCC (stereo not drawn) returned Cneo AK release 1, FN deposition inh 6, Xi reactivation 0, CFTR F508del cor 5, DENV2 CPE rescue -7 and PGC1a acetyl inh 6.
Screening CCC(=O)N(C)C[C@H]1Oc2cc(C#CC(C)(C)O)ccc2S(=O)(=O)N([C@@H](C)CO)C[C@H]1C returned Cneo AK release -2, FN deposition inh 8, Xi reactivation 0, CFTR F508del cor -2, DENV2 CPE rescue -2 and PGC1a acetyl inh -2.
C[C@H]1CN([C@@H](C)CO)C(=O)Cc2cc(NC(=O)Nc3cccc4ccccc34)ccc2O[C@H]1CN(C)Cc1ccc(C(F)(F)F)cc1 was read as Cneo AK release 4, Xi reactivation 1, CFTR F508del cor 2, DENV2 CPE rescue 33* and PGC1a acetyl inh -4.
For CCC(=O)N1CCCCN2[C@@H](CO)[C@@H](c3ccc(C#Cc4cccnc4)cc3)[C@@H]2C1 the results were Cneo AK release 52, Xi reactivation 0, CFTR F508del cor 3, DENV2 CPE rescue 23* and PGC1a acetyl inh -5.
Screening O=C(C[C@H]1C=C[C@H](NC(=O)c2ccccc2)[C@H](CO)O1)NCc1ccc(Oc2ccccc2)cc1 returned FN deposition inh 3, Xi reactivation 0, CFTR F508del cor 1, DENV2 CPE rescue 31* and PGC1a acetyl inh -1.
`O=C(C[C@@H]1C[C@@H]2c3cc(NC(=O)Nc4ccccc4F)ccc3O[C@@H]2[C@@H](CO)O1)NC1CCCC1` gave Cneo AK release 1, FN deposition inh -3, Xi reactivation 0, CFTR F508del cor 0, DENV2 CPE rescue 10 and PGC1a acetyl inh -8.
For COC(=O)C[C@H]1C[C@H]2c3cc(NC(=O)CC4CC4)ccc3O[C@H]2[C@H](CO)O1 the results were Cneo AK release 0, FN deposition inh 12, Xi reactivation 0, CFTR F508del cor -4, DENV2 CPE rescue -4 and PGC1a acetyl inh -3.
Screening CC(=O)OCC(=O)C1(O)CCC2C3CCC4=CC(=O)C=CC4(C)C3C(O)CC21C (stereo not drawn) returned Cneo AK release 0, FN deposition inh -16, Xi reactivation 0, CFTR F508del cor 3, DENV2 CPE rescue 15 and PGC1a acetyl inh -2.
For Cc1ccc(COCCN2CCN(S(=O)(=O)c3ccc(C)cc3)CCC2=O)cc1 the results were Cneo AK release -1, FN deposition inh 6, Xi reactivation 0, CFTR F508del cor -2, DENV2 CPE rescue -3 and PGC1a acetyl inh -18.
`CCOc1ccc(Nc2ncnc3ccc([N+](=O)[O-])cc23)cc1` gave FN deposition inh 4, Xi reactivation 1, CFTR F508del cor 2, DENV2 CPE rescue -5 and PGC1a acetyl inh 50*.
Screening COc1ccc(S(=O)(=O)Nc2ccc3c(c2)C(=O)N([C@@H](C)CO)C[C@H](C)[C@H](CN(C)C(=O)Cc2ccccc2)OCCCC[C@H](C)O3)cc1 returned Cneo AK release -3, Xi reactivation 0, CFTR F508del cor 4, DENV2 CPE rescue 9 and PGC1a acetyl inh -5.
Cc1ccc(S(=O)(=O)Nc2ccc3c(c2)C(=O)N([C@H](C)CO)C[C@@H](C)[C@@H](CN(C)C(=O)NC2CCCCC2)OCCCC[C@@H](C)O3)cc1 was read as Cneo AK release 2, Xi reactivation 0, CFTR F508del cor -1, DENV2 CPE rescue 6 and PGC1a acetyl inh -18.

Bioassay records from PubChem BioAssay.
